Results collected from several papers.
Lines come from different studies, so protocols differ.
FLT3 autoinhibited: Receptor-type tyrosine-protein kinase FLT3, autoinhibited (FLT3, Homo sapiens, UniProt P36888)
FLT3 K663Q: Receptor-type tyrosine-protein kinase FLT3 (FLT3, Homo sapiens, UniProt P36888, K663Q)
FLT3 D835V: Receptor-type tyrosine-protein kinase FLT3 (FLT3, Homo sapiens, UniProt P36888, D835V)
FLT3: Receptor-type tyrosine-protein kinase FLT3 (FLT3, Homo sapiens, UniProt P36888)
FLT3 D835H: Receptor-type tyrosine-protein kinase FLT3 (FLT3, Homo sapiens, UniProt P36888, D835H)
FLT3 N841I: Receptor-type tyrosine-protein kinase FLT3 (FLT3, Homo sapiens, UniProt P36888, N841I)
FLT3 ITD: Receptor-type tyrosine-protein kinase FLT3 (FLT3, Homo sapiens, UniProt P36888, ITD)

SMILES	target	assay	setting	remaining binding
CN(CCCC(F)(F)F)c1nccc(-c2cnn3ncccc23)n1	FLT3 autoinhibited	binding	1 µM	100%
C[C@@H]1CN(c2cc(-c3n[nH]c4ccc(OC5(C)CC5)cc34)ncn2)C[C@H](C)O1	FLT3 K663Q	cell-free assay, competition with immobilised ligand	0.1 µM	100%
C[C@@H](c1ccc(-n2cnc3c(N)ncnc32)cc1)N1CCc2nn(C)c(Cc3ccccc3)c2C1=O	FLT3 D835V	binding, competition with immobilised ligand	0.1 µM	87%
COc1cnc(Nc2cccc(S(N)(=O)=O)c2)nc1N1CCN(c2ccccc2)C(=O)C1	FLT3	binding, competition with immobilised ligand	1 µM	97%
Cc1cnn2ncc(-c3ccnc(N(C)C)n3)c2c1	FLT3	binding	1 µM	98%
CNC(=O)[C@@H]1CC[C@@H](n2c(-c3ccc4cnccc4c3)nc3ccc(C(=O)NCc4cccc(C(N)=O)c4)cc32)C1	FLT3 D835H	binding, competition with immobilised ligand	1 µM	100%
O=C(c1ccc(Nc2ncc(Cl)c(-c3ccc(Cl)s3)n2)cc1)N1CCC(N2CCCC2)CC1	FLT3 autoinhibited	binding, competition with immobilised ligand	1 µM	1.8%
Cc1nccc(COC(=O)N2C[C@@H]3[C@@H](CNC(=O)c4ccc5[nH]nnc5c4)[C@@H]3C2)n1	FLT3 autoinhibited	cell-free assay, competition with immobilised ligand	1 µM	93%
O=C(NCC1CCOCC1)c1n[nH]cc1NC(=O)c1c(F)cccc1F	FLT3 K663Q	binding, competition with immobilised ligand	1 µM	91%
COc1ncc2cc3ccccc3nc2c1C#N	FLT3 N841I	cell-free assay, competition with immobilised ligand	5 µM	100%
O=C(NCCCN1CCOCC1)c1ccc(Nc2ncc(Cl)c(-c3ccc(Cl)s3)n2)cc1	Receptor-type tyrosine-protein kinase FLT3 (FLT3, Homo sapiens, UniProt P36888, D835V/ITD)	binding, competition with immobilised ligand	1 µM	1.8%
c1cncc(-c2cccc(Nc3nccc(NC4CCCCC4)n3)c2)c1	FLT3 D835V	binding, competition with immobilised ligand	10 µM	0%
O=C(NCCCN1CCOCC1)c1ccc(Nc2nccc(-c3cc4ccccc4s3)n2)cc1	FLT3 ITD	binding, competition with immobilised ligand	1 µM	50%
c1cnn2ncc(-c3ccnc(N4CCC45COC5)n3)c2c1	FLT3	binding	1 µM	85%
O=C(c1ccc(Nc2nccc(-c3cc4ccccc4s3)n2)cc1)N1CCC(N2CCCC2)CC1	FLT3 N841I	binding, competition with immobilised ligand	1 µM	3.6%
CN(C)c1nccc(-c2cnn3ncccc23)n1	FLT3 K663Q	binding	1 µM	100%

SMILES	target	assay	setting	remaining binding
C[C@H](c1ccnc(Nc2nc3ccc(-c4cc(N(C)C)ncn4)cc3[nH]2)c1)N1CCN(C(=O)CC(F)(F)F)CC1	Receptor-type tyrosine-protein kinase FLT3 (FLT3, Homo sapiens, UniProt P36888, F691L/ITD)	cell-free assay, competition with immobilised ligand	0.1 µM	42%
Nc1ncc2c(n1)-c1c([nH]c3ccc(C#CC4CC4)cc13)CCCC2	FLT3 autoinhibited	binding, competition with immobilised ligand	1 µM	82%
c1ccc(N2CCN(Cc3nc4ccccc4[nH]3)CC2)nc1	FLT3 ITD	binding, competition with immobilised ligand	1 µM	100%
COc1cnc(Nc2cccc(S(N)(=O)=O)c2)nc1N1CCN(c2ccccc2)CC1	FLT3 autoinhibited	binding, competition with immobilised ligand	1 µM	91%
Cc1cnc(Nc2ccc(C(=O)N3CCC(N4CCCC4)CC3)cc2)nc1-c1cc2ccccc2s1	FLT3 D835V	binding, competition with immobilised ligand	1 µM	0.6%
C[C@H]1CCN(c2nccc(-c3cnn4ncccc34)n2)C1	FLT3 autoinhibited	binding	1 µM	72%
CCS(=O)(=O)c1cc2cc(C[C@](O)(CC(C)(C)c3ccc(F)cc3C(N)=O)C(F)(F)F)[nH]c2cn1	FLT3 N841I	cell-free assay, competition with immobilised ligand	1 µM	93%
O=C(c1ccc(Nc2ncc(Cl)c(-c3cc4ccccc4s3)n2)cc1)N1CCC(N2CCCC2)CC1	FLT3	binding, competition with immobilised ligand	1 µM	2.5%
CN(C)c1ncc(F)c(-c2cnn3ncccc23)n1	FLT3 D835H	binding	1 µM	86%
O=C(NCc1ncc(C(F)(F)F)cc1Cl)c1ccc2c(c1)C1(CCS(=O)(=O)CC1)[C@H](C1CC1)N2S(=O)(=O)c1ccc(F)cc1	FLT3 D835H	cell-free assay, competition with immobilised ligand	1 µM	92%
O=C(Nc1c[nH]nc1C(=O)NC1CCNCC1)c1cc(F)cc(F)c1	FLT3 D835V	binding, competition with immobilised ligand	1 µM	100%
N[C@@H]1CCN(c2nccc(-c3cnn4ncccc34)n2)C1	FLT3	binding	1 µM	100%
CNCc1ccccc1-c1csc([C@@H](C)Nc2nc(C)nc3cc(OC)c(OC)cc23)c1	FLT3 ITD	cell-free assay, competition with immobilised ligand	1 µM	89%
C=CC(=O)N1CCC(C(=O)NCC(=O)N2CCN(c3nc(-c4cnc(N)nc4C(F)F)nc(N4CCOCC4)n3)CC2)CC1	Receptor-type tyrosine-protein kinase FLT3 (FLT3, Homo sapiens, UniProt P36888, R834Q)	binding, competition with immobilised ligand	1 µM	84%
Cc1cc(-n2nc(Cc3cc(F)cc(C(F)(F)F)c3)nc2C)ccc1C(N)=O	FLT3 autoinhibited	cell-free assay, competition with immobilised ligand	1 µM	100%
CCN1CCN(Cc2ccc(C(=O)Nc3ccc(C)c(Oc4ccc5c(c4)CC(=O)N5)c3)cc2C(F)(F)F)CC1	FLT3	binding, competition with immobilised ligand	1 µM	41%
